Data taken from ChEMBL document CHEMBL1781975, “Synthesis, crystal structure and antimicrobial activity of deoxybenzoin derivatives from genistein” (2008).
Converted amounts (≈) assume the structure as drawn. The source made the active and inactive calls. The rule behind the calls is not given here.

Tests used:
[1] = test system: Pseudomonas fluorescens; assay: Antibacterial activity against Pseudomonas fluorescens after 24 hrs by MTT assay; format: functional
Procedure, shortened: (§1)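 Broth microdilution MIC in Mueller-Hinton medium, compounds from a 50 mg/ml DMSO stock serially diluted in the wells. Inoculum approx. 10⁵ cfu/ml, incubated 37 °C for 24 h. MIC read visually. PBS (pH 7.4) with 2 mg/ml MTT then added, 12 h further incubation at room temperature, OD at 550 nm.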

[2] = test system: Bacillus subtilis; assay: Antibacterial activity against Bacillus subtilis after 24 hrs by MTT assay; format: functional; procedure, shortened: as §1
[3] = test system: Staphylococcus aureus; assay: Antibacterial activity against Staphylococcus aureus after 24 hrs by MTT assay; format: functional; procedure, shortened: as §1
[4] = test system: Escherichia coli; assay: Antibacterial activity against Escherichia coli after 24 hrs by MTT assay; format: functional; procedure, shortened: as §1
[5] = test system: Candida albicans; assay: Antifungal activity against Candida albicans after 48 hrs by MTT assay; format: functional, organism-based
Procedure, shortened: (§2)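 Fungi tested by microdilution in RPMI-1640 buffered with 0.165 mol/L MOPS to pH 7.0. Compounds from a 50 mg/ml DMSO stock serially diluted. Inoculum approx. 10⁵ cfu/ml, 37 °C for 48 h. MIC scored visually, then MTT (2 mg/ml in PBS) added, 12 h at room temperature, absorbance 550 nm.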

[6] = test system: Trichophyton rubrum; assay: Antifungal activity against Trichophyton rubrum after 48 hrs by MTT assay; format: functional, organism-based; procedure, shortened: as §2
[7] = test system: Aspergillus niger; assay: Antifungal activity against Aspergillus niger after 48 hrs by MTT assay; format: functional, organism-based; procedure, shortened: as §2

| MIC [1] | MIC [2] | MIC [3] | MIC [4] | MIC [5] | MIC [6] | MIC [7] | SMILES |
| --- | --- | --- | --- | --- | --- | --- | --- |
| > 50 µg/mL | 31.5 µg/mL (≈ 51.1 µM) | > 50 µg/mL | 38.5 µg/mL (≈ 62.4 µM) | inactive | inactive | inactive | COc1ccc(CC(=O)c2c(OC)cc(OC)c(Cc3c(OC)cc(OC)c(C(=O)Cc4ccc(OC)cc4)c3O)c2O)cc1 |
| > 50 µg/mL | > 50 µg/mL | > 50 µg/mL | > 50 µg/mL | inactive | inactive | inactive | COc1ccc(CC(=O)c2c(O)cc(OC)cc2OC)cc1 |
| > 50 µg/mL | > 50 µg/mL | > 50 µg/mL | > 50 µg/mL | inactive | inactive | inactive | O=c1c(-c2ccc(O)cc2)coc2cc(O)cc(O)c12 [GENISTEIN] |
| > 50 µg/mL | 12.5 µg/mL (≈ 14.2 µM) | > 50 µg/mL | 25 µg/mL (≈ 28.4 µM) | inactive | inactive | inactive | O=C(O)COc1ccc(CC(=O)c2c(OCC(=O)O)cc(OCC(=O)O)c(Cc3c(OCC(=O)O)cc(OCC(=O)O)c(C(=O)Cc4ccc(OCC(=O)O)cc4)c3O)c2O)cc1 |
| > 50 µg/mL | 45.5 µg/mL (≈ 105 µM) | > 50 µg/mL | 48.5 µg/mL (≈ 112 µM) | inactive | inactive | inactive | O=C(O)COc1ccc(CC(=O)c2c(O)cc(OCC(=O)O)cc2OCC(=O)O)cc1 |
| > 50 µg/mL | 30.5 µg/mL (≈ 52.5 µM) | > 50 µg/mL | 36.5 µg/mL (≈ 62.8 µM) | inactive | inactive | inactive | O=C(Cc1ccc(OCCBr)cc1)c1c(O)cc(OCCBr)cc1OCCBr |
| > 50 µg/mL | 6.25 µg/mL (≈ 4.97 µM) | > 50 µg/mL | 17.5 µg/mL (≈ 13.9 µM) | inactive | inactive | inactive | O=C(Cc1ccc(OCCCBr)cc1)c1c(OCCCBr)cc(OCCCBr)c(Cc2c(OCCCBr)cc(OCCCBr)c(C(=O)Cc3ccc(OCCCBr)cc3)c2O)c1O |
| > 50 µg/mL | 40.5 µg/mL (≈ 156 µM) | > 50 µg/mL | 42.5 µg/mL (≈ 163 µM) | inactive | inactive | inactive | O=C(Cc1ccc(O)cc1)c1c(O)cc(O)cc1O |
| > 50 µg/mL | 25 µg/mL (≈ 40.1 µM) | > 50 µg/mL | 25 µg/mL (≈ 40.1 µM) | inactive | inactive | inactive | O=C(Cc1ccc(OCCCBr)cc1)c1c(O)cc(OCCCBr)cc1OCCCBr |

| SMILES | MIC [1] | MIC [2] | MIC [3] | MIC [4] | MIC [5] | MIC [6] | MIC [7] |
| --- | --- | --- | --- | --- | --- | --- | --- |
| CC1(C)S[C@@H]2[C@H](NC(=O)Cc3ccccc3)C(=O)N2[C@H]1C(=O)O [PENICILLIN G] | > 50 µg/mL | 7.8 µg/mL (≈ 23.3 µM) | 2 µg/mL (≈ 5.98 µM) | > 50 µg/mL | – | – | – |
| CC(=O)N1CCN(c2ccc(OCC3COC(Cn4ccnc4)(c4ccc(Cl)cc4Cl)O3)cc2)CC1 (stereo not given) [KETOCONAZOLE] | > 50 µg/mL | > 50 µg/mL | > 50 µg/mL | > 50 µg/mL | – | – | – |
| NC[C@H]1O[C@H](O[C@H]2[C@H](O)[C@@H](O[C@H]3O[C@H](CO)[C@@H](O)[C@H](N)[C@H]3O)[C@H](N)C[C@@H]2N)[C@H](O)[C@@H](O)[C@@H]1O [KANAMYCIN] | 3.9 µg/mL (≈ 8.05 µM) | 1 µg/mL (≈ 2.06 µM) | 1 µg/mL (≈ 2.06 µM) | 0.45 µg/mL (≈ 0.929 µM) | – | – | – |
